Experiments:
human CYP11B2 (hCYP11B2) = target: T1, human CYP11B2 (hCYP11B2) (Homo sapiens, UniProt P19099); assay: Assay of hCYP11B2 inhibition; assay type: biochemical; settings: from inhibition constants
T1 sequence (P19099 25-503): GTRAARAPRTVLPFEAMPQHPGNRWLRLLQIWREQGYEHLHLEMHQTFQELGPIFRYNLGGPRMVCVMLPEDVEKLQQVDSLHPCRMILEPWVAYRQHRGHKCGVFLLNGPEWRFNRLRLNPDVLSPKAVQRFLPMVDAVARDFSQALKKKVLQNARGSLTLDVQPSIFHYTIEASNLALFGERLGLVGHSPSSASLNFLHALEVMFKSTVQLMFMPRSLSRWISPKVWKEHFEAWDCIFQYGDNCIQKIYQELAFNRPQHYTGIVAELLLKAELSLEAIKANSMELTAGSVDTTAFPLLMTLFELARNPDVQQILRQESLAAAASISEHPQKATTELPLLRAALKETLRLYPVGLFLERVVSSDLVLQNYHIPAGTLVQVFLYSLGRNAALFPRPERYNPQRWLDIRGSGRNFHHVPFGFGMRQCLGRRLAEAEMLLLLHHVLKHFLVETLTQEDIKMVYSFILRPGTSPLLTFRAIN
In short: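 Enzyme source: mitochondrial fraction of V79 cells stably expressing human CYP11B2 or human CYP11B1. Substrates were 11-DOC (converted to aldosterone, CYP11B2) and 11-deoxycortisol (converted to cortisol, CYP11B1). Inhibition constants came from product-generation rates with the free base. A dual CYP11B1/CYP11B2 reference inhibitor served as positive control.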

[1] = Phase I first-in-human study: plasma and urine pharmacokinetics; assay type: in vivo
In short: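 Healthy participants received an oral capsule. SAD: 5–800 mg fasted. MAD: 40, 120 or 360 mg once daily Days 1–7, fed. Females, or males ≥65 y, got a single 100 mg fasted dose, referenced to part 1. Plasma (all parts) and urine (MAD) were analysed non-compartmentally, BLQ=0, linear trapezoidal AUC. Dose proportionality used a power model (slope 95% CI); sex/age used geometric mean ratios (90% CI); fed-vs-fasted was compared informally.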

[2] = Phase I first-in-human study: safety and tolerability; assay type: in vivo
In short: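 Randomized, double-blind, placebo-controlled. SAD cohorts had 6 active/2 placebo, with two sentinels dosed ≥24 h before the rest. MAD cohorts had 9 active/3 placebo, dosed daily Days 1–7. Safety data were reviewed before each next cohort. Monitoring covered TEAEs, treatment-related TEAEs, vital signs, 12-lead ECGs, clinical laboratory tests and physical examinations.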

plasma aldosterone = assay: Phase I pharmacodynamics: plasma aldosterone concentration; assay type: in vivo, human
In short: (§1)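 Plasma aldosterone and serum cortisol were followed after single fasted doses and after daily fed dosing. PAC AUC0–24 and cortisol AUC0–72 were derived non-compartmentally. Log AUC was modelled by dose group (pooled placebo), with Day ‑1 log AUC0–24 as covariate. Log change from time-matched Day ‑1 values over 0–24 h used a linear mixed model with unstructured covariance.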

serum cortisol = assay: Phase I pharmacodynamics: serum cortisol, incl. ACTH challenge; assay type: in vivo, human
In short: as §1

plasma renin activity = assay: Phase I pharmacodynamics: plasma renin activity; assay type: in vivo, human; settings: MAD 40 to 360 mg once daily
serum 11-DOC = assay: Phase I pharmacodynamics: serum 11-DOC; assay type: in vivo, human; settings: MAD 40 to 360 mg once daily
serum potassium = assay: Phase I: serum potassium; assay type: in vivo, human
In short: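 Serum potassium was tracked during 7 days of once-daily 40, 120 or 360 mg dosing (fed) and the following washout. The stopping criterion was 6.0 mmol/L potassium.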

[3] = test system: urinary log10 (10 × Na+/K+) ratio; assay: Phase I pharmacodynamics: urine sodium and urinary log10; assay type: in vivo, human
In short: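 Urine was collected in intervals, and the amounts of sodium and potassium excreted per interval were measured. The urinary log10(10 × Na⁺/K⁺) ratio was calculated per interval after single doses and through 7 days of once-daily 40–360 mg dosing plus washout.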

plasma 11-deoxycortisol = assay: Phase I pharmacodynamics: plasma 11-deoxycortisol; assay type: in vivo, human; settings: MAD, non-ACTH challenge conditions
[4] = MAD Day 6, all multiple-dose levels

CC(=O)N[C@H]1CC[C@H](NC(=O)CN2CCN(c3nncc(-c4ccc(C)cc4)n3)CC2)CC1 [lorundrostat, Lorundrostat]
selectivity for CYP11B2 over CYP11B1 (human CYP11B2 (hCYP11B2)): 374 fold | estimate of the slope for AUC0–24 versus dose (power model) ([1]; MAD Day 7, 95% CI, 1.060–1.234): 1.147 | steady state achieved by ([1]; MAD once-daily dosing): ~5 days | estimate of the slope (95% CI) for C max versus dose (power model) ([1]; SAD 5–800 mg): 1.104 (1.043–1.164) | interindividual variability of exposure parameters (C max and AUC0–∞) ([1]; SAD 5–800 mg): < 20% | effect of fed state on the PK profile ([1]; first cohort of part 2 (fed) vs part 1 (fasted), exploratory): did not appear to be affected | half-life ([1]; human, plasma, oral, 5 mg, t 1/2, SAD 5 mg single dose, fasted, mean (SD)): 8.3 h | half-life ([1]; human, plasma, oral, 10 mg, t 1/2, SAD 10 mg single dose, fasted, mean (SD)): 7.9 h | half-life ([1]; human, plasma, oral, 40 mg, t 1/2, MAD 40 mg once daily, fed, Day 1, mean (SD)): 5.3 h | half-life ([1]; human, plasma, oral, 50 mg, t 1/2, SAD 50 mg single dose, fasted, mean (SD)): 9.1 h | half-life ([1]; human, plasma, oral, 120 mg, t 1/2, MAD 120 mg once daily, fed, Day 1, mean (SD)): 4.4 h | half-life ([1]; human, plasma, oral, 200 mg, t 1/2, SAD 200 mg single dose, fasted, mean (SD)): 9.9 h | Tmax ([1]; human, plasma, oral, 360 mg, T max, MAD 360 mg once daily, fed, Day 1, median (minimum, maximum)): 3 h | half-life ([1]; human, plasma, oral, 360 mg, t 1/2, MAD 360 mg once daily, fed, Day 1, mean (SD)): 4.4 h | half-life ([1]; human, plasma, oral, 360 mg, t 1/2, MAD 360 mg once daily, fed, Day 7, mean (SD)): 9.2 h | half-life ([1]; human, plasma, oral, 400 mg, t 1/2, SAD 400 mg single dose, fasted, mean (SD)): 9.7 h | half-life ([1]; human, plasma, oral, 800 mg, t 1/2, SAD 800 mg single dose, fasted, mean (SD)): 10.5 h | half-life ([1]; human, plasma, oral, mean t 1/2, MAD Day 7, range over dose groups): 9.1 to 11.9 h | half-life ([1]; human, plasma, oral, t 1/2, single- and multiple-dose administration): 10 to 12 h | difference in exposure between females and males ([1]; single 100 mg dose, part 3 vs part 1): no statistically significant difference | difference in exposure between older adult and younger adult participants ([1]; single 100 mg dose, part 4 vs part 1): no statistically significant difference | incidence of dizziness (of mild intensity) ([2]; across all cohorts, nine lorundrostat-treated participants, placebo one (3.4%)): 10.3% | overall incidence of TEAEs ([2]; all lorundrostat-treated participants (41/87), placebo 18/29 [62%]): 47% | findings in clinical laboratory, vital signs, ECGs, or physical examination ([2]; all parts): no clinically significant findings | serious TEAEs ([2]; all parts): no serious TEAEs | tolerability ([2]; all parts, single up to 800 mg, once daily up to 360 mg for 7 days): well tolerated | ACTH-stimulated aldosterone response compared with placebo (plasma aldosterone; [4]): completely blunted | maximum decrease of PAC compared with placebo (plasma aldosterone; SAD, at 4 h and 8 h post-dose): ~ 80% | time for plasma aldosterone to return to baseline (plasma aldosterone; multiple once-daily 120-mg doses): ≤ 16 h | reduction of PAC (AUC0–24) (plasma aldosterone; single 400- to 800-mg doses): up to 70% | time for PAC to return to values near baseline (plasma aldosterone; single doses 5–50 mg, post-dose): ≤ 24 h | duration of the reduction of PAC (plasma aldosterone; single doses 100–800 mg): sustained until 24 h post‐dose | ACTH-stimulated cortisol response (serum cortisol; [4]): no effect | change from baseline of serum cortisol concentrations (serum cortisol; MAD, non-ACTH challenge conditions): no relevant changes from baseline | effect on cortisol (AUC0–72) (serum cortisol; single doses 10 to 800 mg): without effecting cortisol | plasma renin activity compared with placebo (plasma renin activity): increased | serum 11-DOC compared with placebo (serum 11-DOC): increased | maximum mean increase of serum potassium (serum potassium; MAD 40 mg, Day 8): 0.44 mmol/L | maximum mean increase of serum potassium (serum potassium; MAD 120 mg, Day 7): 0.6 mmol/L | subjects reaching the stopping criterion for potassium of 6.0 mmol/L (serum potassium; MAD part 2): None | urine sodium and urinary log10 (10 × Na+/K+) ratio ([3]; MAD Day 1, all dose levels): initially increased | urine sodium and urinary log10 (10 × Na+/K+) ratio ([3]; MAD Day 7, end of the dosing period): returned to baseline levels | urinary log10 (10 × Na+/K+) ratio ([3]; MAD, Day 7 to Day 9 (after last dose)): clear reductions | urine sodium and urinary log10 (10 × Na+/K+) ratio ([3]; SAD, all dose levels): increased | change from baseline of plasma 11-deoxycortisol concentrations (plasma 11-deoxycortisol): no relevant changes from baseline

From PMC11329366 (Clinical and Translational Science, 2024)
